High-throughput results from PubChem BioAssay.
TRPC4 agonist: opens the mouse TRPC4 cation channel. B-score at 10 µM. HEK293 TRPC4beta/mu-opioid, Fluo4 calcium fluorescence; active compounds read high. Q9QUQ5. 310,000 tested, 0.49% active;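 active = B-score above 5 SD of library B-scores, and initial fluorescence ratio not above library mean plus 5 SD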;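 also: positive B-score marks a calcium rise read as TRPC4 activation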
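System: HEK293 cells stably co-expressing mouse TRPC4beta and mu-opioid receptor; Schedule: Fluo4 dye loading 45 min at room temperature, 110 s recording; Detection: Fluo4 fluorescence, kinetic; Evaluation: B-scored integrated calcium fluorescence ratio; Controls: buffer (low) and maximal DAMGO (high).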
TRPC4 block: blocks the mouse TRPC4 cation channel; Q9QUQ5; HEK293 TRPC4beta/mu-opioid, DAMGO-evoked Fluo4 calcium flux; active compounds read low; B-score at 10 µM; 300,000 tested, 0.39% active; AID 2247;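 active = B-score over 3 SD under the library average, no early fluorescence shift, positive overall ratio signal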
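System: stable TRPC4beta/mu-opioid receptor HEK293 cells; Dosing: single-point compound dosing; Measured by: Fluo4 Ca2+ flux fluorescence; Read-out basis: per-well B score of integrated baseline-normalized Fluo4 ratio.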
TRPC4 PAM: allosteric potentiators of mouse TRPC4 channel. Q9QUQ5. HEK293 TRPC4beta/mu-opioid, DAMGO EC20, Fluo-4 Ca2+ flux; active compounds read high. B-score at 10 µM. 310,000 tested, 0.42% active;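 active = B-score of calcium response area above 5 SD of library B-scores, with initial fluorescence ratio within 5 SD of library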;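 also: B-score of integrated fluorescence ratio over time as area under calcium response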
TRPC6 act: mouse TRPC6 channel activation; HEK293-TRPC6 membrane potential dye fluorescence; active compounds read high; 310,000 tested, 0.13% active; Q61143; B-score at 10 µM;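 active = B-score of the integrated fluorescence ratio above library mean plus 3 SD, and starting fluorescence ratio within library mean plus 5 SD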;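 also: higher score means more depolarization so channel activation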
TRPC6 inhibitor: mouse TRPC6 channel inhibition | Q61143 | HEK293-TRPC6, membrane potential dye, ACh-evoked depolarization; active compounds read low | B-score at 10 µM | 310,000 tested, 1.1% active;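 active = B-score under library mean minus 3 SD, initial fluorescence not abnormally high, positive integrated signal ratio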;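 also: B-score derived from integrated fluorescence ratio over the kinetic read; more negative B-score means stronger inhibition of depolarization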
An asterisk follows results filed as active; i = inactive. Sampled rows, rich in hits. Any-hit rate of the full collection: about 2.3%.

SMILES	TRPC4 agonist	TRPC4 block	TRPC4 PAM	TRPC6 act	TRPC6 inhibitor
O=C(NC(=S)NNC(=O)c1ccc(Cl)cc1Cl)c1cccnc1	i	i	i	i	i
O=S(=O)(c1ccc(Oc2ccc(Br)cc2)cc1)N1CCOCC1	i	i	17*	i	i
Cc1ccc(S(=O)(=O)NC(=O)N2CCN(Cc3c(F)cccc3Cl)CC2)cc1	i	i	21*	i	i
CN(CCNC(=O)c1ccc(/C=N/O)nc1)Cc1ccccc1	i	i	22*	i	i
Cc1cc(C)c2cc3c(N)c(C(=O)N4CCOCC4)sc3nc2c1	i	i	i	i	i
O=C(COc1ccc(Cl)cc1Cl)NCCCn1ccnc1	i	i	i	i	i
CC(C)(CSc1ccccn1)NS(=O)(=O)c1ccccc1	i	i	i	i	i
CC(C)c1nc(C(=O)N2CCCC(N3CCN(c4cccc(Cl)c4)CC3)C2)cs1 (stereo not drawn)	i	i	i	i	i
COc1ccc2c(c1)c1ncn(CCN3CCCC3)c(=O)c1n2C	i	i	15*	i	i
CSCCC(NC(=O)c1ccccc1)C(=O)Nc1ccc(NC(C)=O)cc1 (stereo not drawn)	i	i	i	i	-5.2*
CN(CCC1CCOCC1)C(=O)C1CCC(=O)N(CCc2ccccc2)C1 (stereo not drawn)	i	i	i	i	i
O=C(COC(=O)c1ccccc1C(=O)N1CCN(c2ccccc2)CC1)Nc1ccccc1	i	i	i	i	i
O=C(c1cccc(Cl)c1)C1CCCN(Cc2ccc(N3CCNC3=O)cc2)C1 (stereo not drawn)	i	i	i	i	i
Nc1c2c(nc3ccccc13)CCCC2	i	i	i	i	-5.3*
COc1cc(C2N(c3cccc(Cl)c3)C(=O)C3CCCN32)cc(OC)c1OC (stereo not drawn)	i	i	14*	i	i
COc1ccc(C(=O)CN2CCN(CCN3C(=O)c4cccc5cccc(c45)C3=O)CC2)cc1	i	i	15*	i	i
CCCCOc1ccc(CSCCN=C(N)N)cc1	i	-6*	i	i	i
O=C(CSCc1cccc(Cl)c1)N1CCN(Cc2ccc3c(c2)OCO3)CC1	i	-7*	i	i	i
CC1(C)COCN1S(=O)(=O)c1ccc(C(=O)Nc2nnc(-c3ccc(Cl)s3)o2)cc1	111*	-5*	i	i	i
O=C(O)CCC1(c2ccccc2)NC(=O)NC1=O (stereo not drawn)	i	i	i	i	i
C1CCCCCC(NCCN2CCNCC2)CCCCC1	i	i	i	i	i
CC(C)[C@@H]1CC[C@@H](C)c2c(-c3ccccc3)n[nH]c21	i	i	10*	i	i
Cn1cnnc1SCC(=O)NC1CCCN(Cc2ccc(Cl)cc2)C1 (stereo not drawn)	46*	i	i	i	i
CCCCS(=O)(=O)N1CCCC(C(=O)NCC2CCCO2)C1 (stereo not drawn)	85*	i	i	i	i
COc1cccc(CNC(=O)C2CCN(Cc3cnn(-c4ccccc4)c3-n3cccc3)CC2)c1	44*	i	i	i	i
SMILES	TRPC4 agonist	TRPC4 block	TRPC4 PAM	TRPC6 act	TRPC6 inhibitor
CC(c1ccccc1C(O)(c1ccccc1)c1ccccc1)N(C)C (stereo not drawn)	103*	i	i	i	i
Cc1ccc(NS(=O)(=O)c2cc([N+](=O)[O-])ccc2NNC(=S)Nc2cccc(Cl)c2)c(C)c1	i	i	i	i	i
Oc1ccc(-c2csc(-c3cccnc3)n2)cc1O	i	i	i	i	i
O=c1[nH]c(C2CCCN(S(=O)(=O)c3ccccc3)C2)nc2c1nnn2Cc1ccccc1Br (stereo not drawn)	i	i	10*	i	i
COc1ccc(CCNc2oc(-c3ccc(OC)c(OC)c3)nc2C#N)cc1	i	i	i	i	i
O=c1ccc(-c2ccc(S(=O)(=O)N3CCN(c4ccccc4)CC3)o2)n[nH]1	i	i	i	i	i
Cc1ccc2[nH]c3c(c2c1)CNCC3	i	i	i	i	i
